This is a sample that favours compounds with a hit; in the whole collection about 3.5% have one here.
STAT1 act: STAT1 signaling activators, primary screen, cell-based, HTS, luciferase reporter; activation (% of control), % at 5.5 µM; NIH 3T3 STAT1-luciferase reporter, IFN-gamma, luminescence; 100% = IFN-gamma alone, no compound; 2.6% of 200,000 active; AID 932, 2007;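 active = activation above the screen-wide mean activation plus 3 SD, cut at about 130% in these data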;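 note: raw ratio to IFN-gamma control signal so 100% means no change and 0% no light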
FLuc stim CS: FLuc activators, initial screening, artefact control for FLuc-dependent activation tests, biochemical, ATPlite luminescence. activation factor at 10 µM. ATPlite luciferase biochemical, 10 min; 0 = ATP-free wells, 1 = DMSO control. Luciferin 4-monooxygenase (Photinus pyralis), P08659. 200,000 tested, under 10 active. AID 1027, 2008;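 active = luciferase activation factor, scaled between plate controls, of at least 2 with compound at 10 µM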
Target sequence (P08659 whole entry, looked up): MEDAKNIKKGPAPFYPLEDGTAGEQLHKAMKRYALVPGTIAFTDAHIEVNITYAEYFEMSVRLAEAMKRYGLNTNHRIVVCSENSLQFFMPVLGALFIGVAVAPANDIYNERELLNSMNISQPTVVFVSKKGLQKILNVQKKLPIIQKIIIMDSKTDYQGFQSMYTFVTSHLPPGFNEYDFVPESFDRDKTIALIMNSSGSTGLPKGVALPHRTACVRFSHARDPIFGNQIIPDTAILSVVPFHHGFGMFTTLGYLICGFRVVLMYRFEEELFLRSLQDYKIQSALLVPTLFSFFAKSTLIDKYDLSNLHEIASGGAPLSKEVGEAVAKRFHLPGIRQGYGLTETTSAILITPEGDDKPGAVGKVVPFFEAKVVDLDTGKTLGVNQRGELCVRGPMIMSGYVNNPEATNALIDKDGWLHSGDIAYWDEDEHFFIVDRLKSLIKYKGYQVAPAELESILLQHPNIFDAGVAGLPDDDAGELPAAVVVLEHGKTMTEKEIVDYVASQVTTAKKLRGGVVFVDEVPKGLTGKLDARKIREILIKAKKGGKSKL
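Material: Luciferase/luciferin reagent mix | Doses: Test compounds dosed from 2 mM stocks in 100% DMSO | Timing: 10 min incubation after luciferase reagent addition, room temperature | Measured by: Luminescence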
FLuc inh counter: firefly luciferase enzyme inhibitors, primary screen, artefact control for luciferase-based inhibitor screens, biochemical, luminescence, ATPLite. Luciferin 4-monooxygenase (Photinus pyralis), P08659. 10 min. inhibition, % at 10 µM. 1.5% of 200,000 active. AID 1006, 2008;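 active = inhibition above about 50% when tested at 10 µM, limit read from the data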
APP 5'UTR act: activators of APP 5'UTR luciferase reporter, primary screen, SH-SY5Y cells; SH-SY5Y APP 5'UTR luciferase reporter, luminescence; zero percent = DMSO vehicle wells; activation, % at 2 µM; 1% of 190,000 active; AID 1276, 2008;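 active = activation above a set limit, based on mean plus 3 SD of controls, cut at about 140% in these data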
Pf gamet viab: late stage P. falciparum gametocyte viability inhibitors, primary screen, ATP luminescence, HTS; AID 743093, 2013; 0.065% of 150,000 active; inhibition, % at 10.9 µM; P. falciparum stage V gametocytes, 24 h;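 active = inhibition above the mean plus 3 SD of compounds within the control limits, set per campaign, cut at about 38% in these data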;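 note: 0% = DMSO wells and 100% = medium only without gametocytes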
NF-kB expr up: activators of NF-kB expression in neurons, primary screen, cell-based, HTS; human neuronal cells, NF-kB reporter expression; active compounds read high; fold change at 12.5 µM; 1.6% of 190,000 active; in the data active = fold change above about 3.3
* hit, by the source's call; nt = no result shown.

SMILES	STAT1 act	FLuc stim CS	FLuc inh counter	APP 5'UTR act	Pf gamet viab	NF-kB expr up
O=C(CN(Cc1ccccc1)C(=O)c1csnn1)NCc1ccccc1	105	1.1	-7	-4	13	1.1
Cc1ccc2nc(CSc3nc(C)cc(C)c3C#N)[nH]c2c1	125	1	4	205*	-21	2.9
Cc1ccc(O)c(C=Nc2cc(C)ccc2O)c1	93	0.9	11	-1	nt	1.1
Cc1ccc(NC(=O)/C=C/c2ccco2)nc1	147*	0.4	62*	-89	1	0.89
C=CCSC(=C(C#N)C#N)c1cc2c([nH]1)CCCC2	95	1	0	16	nt	7.3*
O=S(=O)(C/C(=C/CO)S(=O)(=O)c1ccccc1)c1ccccc1	260*	1	-1	-80	-3	0.93
c1ccc(CCSc2nccn2-c2ccccc2)cc1	142*	0.9	11	126	10	4.6*
O=C1/C(=C\c2ccc3ccccc3c2)CCCc2ccccc21	121	0.5	52*	41	8	4.8*
CCCOC(=O)c1ccc(NC(=O)COC)cc1	112	1	2	3	-11	1.3
CC(C)(C)c1ccc(C(=O)Nc2cnccn2)cc1	116	0.1	86*	173*	-19	6.4*
Sc1oc(-c2ccccc2)cc1C=Nc1ccccc1	134*	0.7	27	30	-15	3
CN(C)c1ccc(C(=O)n2nnc3ccccc32)cc1	88	0.2	81*	-6	nt	2
Clc1ccc(-c2cc(CSc3cccc(Cl)c3)on2)cc1	98	1.1	-6	nt	-7	1.3
COc1ccc(CNC(=O)c2cccc(-c3ccc(C)c4ccccc34)n2)cc1	95	0.9	7	10	nt	0.91
COc1ccccc1C1/C(=C(/O)c2ccc(Cl)cc2)C(=O)C(=O)N1CCN1CCOCC1 (centres undefined)	91	1.1	-6	3	nt	1.4
CC(=O)Oc1c(C)c2c3c(c1OC(C)=O)[C@@H](C)CC[C@@H]3[C@@H](C)C[C@H]2C=C(C)C	nt	nt	nt	nt	1	nt
Cc1ccc(S(=O)(=O)N2CCCC2C(=O)NCc2ccccc2Cl)cc1 (centres undefined)	nt	nt	nt	nt	-22	nt
COc1ccc2nc(Cl)c(/C=N/Nc3ccccn3)cc2c1	98	0.2	79*	37	1	1.5
O=C(/C=C/c1ccco1)Nc1nc(-c2ccccc2)cs1	133*	0.7	28	93	16	1.5
CCCN1C=CC(=C2C(=O)c3ccccc3C2=O)C=C1	15	0	97*	-81	25	0.27
Cc1cccc(C)c1N(CC(=O)NCc1ccc(F)cc1)C(=O)c1csnn1	110	1.1	-8	12	-16	1.1
Cc1ccc(Nc2nc(N)c([N+](=O)[O-])c(NCCO)n2)cc1C	nt	nt	nt	nt	4	nt
O=C(CNC(=O)c1ccccc1Cl)OCC(=O)N1CCc2ccccc21	134*	0.8	16	9	-6	2.7
CCc1ccc(NC(=S)NCC2CCCN2CC)cc1 (centres undefined)	105	1	-4	6	3	0.9
CCCC(=O)Nc1ccc(-c2nc3cc(C)ccc3o2)cc1	136*	0.6	38	190*	nt	5.1*
SMILES	STAT1 act	FLuc stim CS	FLuc inh counter	APP 5'UTR act	Pf gamet viab	NF-kB expr up
COCCCNC(=O)COc1ccc(Br)cc1Cl	139*	0.9	8	17	-10	2.2
CCc1ccc(NC(=O)c2noc3c2CCC3)cc1	104	0.4	64*	144*	-21	3.4*
Cc1onc(-c2ccccc2)c1C(=O)Nc1nc2c(s1)C(=O)CC(C)(C)C2	103	1.1	-8	3	-3	1.4
COc1cccc(CN2CCN(Cc3ccc(O)cc3)CC2CCO)c1 (centres undefined)	101	1	-1	-9	-5	1.3
C=CCNc1nc(-c2ccc(OC)cc2OC)cs1	150*	0.9	8	50	-5	3.4*
CCCCN(Cc1cc2ccccc2[nH]c1=O)C(=O)c1ccccn1	94	1	-1	0	nt	1.1
O=C(NCc1ccc(OC(F)(F)F)cc1)C1CC(c2ccccc2C(F)(F)F)=NO1 (centres undefined)	nt	nt	nt	nt	-1	nt
CCCC(=O)N1CCN(c2ccc(NC(=O)c3ccc([N+](=O)[O-])o3)cc2)CC1	148*	1.1	-7	-70	0	nt
COc1cccc(OCCSc2nnc3sc4ccccc4n23)c1	103	0.8	20	3	nt	1.7
C(=N\Nc1ccccc1)/c1ccc(N2CCOCC2)cc1	121	0.8	20	106	nt	1.4
COC(=O)Cc1ccc(NC(=O)c2ccc(C)c(C)c2)cc1	133*	0.6	38	21	-4	3.9*
c1ccc(Cc2cc(-c3ccccc3)on2)cc1	132*	0.9	10	33	-8	1.9
Cc1ccc2nc(COc3ccc(Cl)cc3)cc(=O)n2c1	136*	0.9	9	53	7	2.6
O=c1cc(-c2cccs2)oc2ccc(Cl)cc12	147*	0.8	24	36	-9	3.2
CCOc1ccc(C(=O)Nc2ccccc2C(=O)O)cc1	85	0.1	93*	64	23	1.1
CCn1c(C(=O)OC)cc2c1ccn2-c1ccc(F)cc1	144*	1	1	80	nt	2.8
Cc1cccc(NC(=O)CSc2nccn2C)c1	108	nt	nt	-2	nt	nt
Cn1cc([N+](=O)[O-])c(C(=O)Nc2ccc3nc(-c4ccccc4)[nH]c3c2)n1	103	0.6	37	57	-15	1.4
CC(C)Oc1ccc(NC(=O)Oc2ccccc2)cc1	130*	0.6	37	1	nt	1.1
Cc1cccc(-n2ncc3c(NCc4ccccn4)ncnc32)c1	113	0.9	9	41	-7	1.7
CCOC(=O)c1sc(NC(=S)NC(=O)CC(C)C)cc1C	118	1	-3	11	nt	1.8
CC(Sc1nc2ccccc2s1)C(=O)N1CCOCC1 (centres undefined)	104	1.1	-8	5	nt	1.8
Cc1ccc(OCc2cnc(Cl)s2)c(C)c1	137*	0.8	21	43	-5	1.1
COC(=O)c1ccc(COc2ccc(/C=N/NC(N)=S)cc2)o1	nt	nt	nt	nt	-34	nt
CCOC(=O)c1sc(NC(=O)Nc2ccc(Cl)cc2)cc1C	103	1	5	38	nt	1.3
CCOc1ccc(N=Cc2c(O)c3ccccc3oc2=O)cc1	108	0.2	78*	-3	9	1.5
CCCc1cc(C(=O)Nc2ccc(C)cc2)no1	135*	0.7	27	21	nt	2.1
Cc1ccc(N(C(=O)c2snc(C(N)=O)c2N)C(C(=O)NCCC(C)C)c2ccco2)cc1 (centres undefined)	108	1	-4	-1	0	0.44
NC(=O)c1ccc(-c2ncc(-c3ccccc3)o2)cc1	71	0.7	29	126	nt	12*
